According to ChEMBL document CHEMBL1147862, “Studies on synthesis and pharmacological activities of 3,6-disubstituted-1,2,4-triazolo[3,4-b]-1,3,4-thiadiazoles and their dihydro analogues” (2007):

Columns and labels:
Assay type in all cases: functional
Mus musculus [1] = assay: Analgesic activity in Swiss mouse assessed as increase in reaction time at 20 mg/kg, po after 30 mins by Eddy's hot plate technique
Method in brief: (§1)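 Swiss mice of either sex, 25–35 g, placed one at a time on a hot plate held at 55 °C. End point is paw licking or jumping, whichever comes first, with a 15 s cut-off to avoid paw injury. Reaction time is recorded and reported as percent increase in reaction time.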

Mus musculus [2] = assay: Analgesic activity in Swiss mouse assessed as increase in reaction time at 20 mg/kg, po after 60 mins by Eddy's hot plate technique; method in brief: as §1
Mus musculus [3] = assay: Analgesic activity in Swiss mouse assessed as increase in reaction time at 20 mg/kg, po after 90 mins by Eddy's hot plate technique; method in brief: as §1
Candida albicans [4] = assay: Antifungal activity against Candida albicans at 10 ug/ml by paper disc method; details: read-out: IZ
Candida albicans [5] = assay: Antifungal activity against Candida albicans at 20 ug/ml by paper disc method; details: read-out: IZ
Candida albicans [6] = assay: Antifungal activity against Candida albicans at 30 ug/ml by paper disc method; details: read-out: IZ
Aspergillus niger [7] = assay: Antifungal activity against Aspergillus niger at 10 ug/ml by paper disc method; details: read-out: IZ
Aspergillus niger [8] = assay: Antifungal activity against Aspergillus niger at 20 ug/ml by paper disc method; details: read-out: IZ
Aspergillus niger [9] = assay: Antifungal activity against Aspergillus niger at 30 ug/ml by paper disc method; details: read-out: IZ
Escherichia coli [10] = assay: Antibacterial activity against Escherichia coli at 10 ug/ml by agar plate diffusion technique; details: read-out: IZ
Escherichia coli [11] = assay: Antibacterial activity against Escherichia coli at 20 ug/ml by agar plate diffusion technique; details: read-out: IZ
Escherichia coli [12] = assay: Antibacterial activity against Escherichia coli at 30 ug/ml by agar plate diffusion technique; details: read-out: IZ
Pseudomonas aeruginosa [13] = assay: Antibacterial activity against Pseudomonas aeruginosa at 10 ug/ml by agar plate diffusion technique; details: read-out: IZ
Pseudomonas aeruginosa [14] = assay: Antibacterial activity against Pseudomonas aeruginosa at 20 ug/ml by agar plate diffusion technique; details: read-out: IZ
Pseudomonas aeruginosa [15] = assay: Antibacterial activity against Pseudomonas aeruginosa at 30 ug/ml by agar plate diffusion technique; details: read-out: IZ
Bacillus subtilis [16] = assay: Antibacterial activity against Bacillus subtilis at 10 ug/ml by agar plate diffusion technique; details: read-out: IZ
Bacillus subtilis [17] = assay: Antibacterial activity against Bacillus subtilis at 20 ug/ml by agar plate diffusion technique; details: read-out: IZ
Bacillus subtilis [18] = assay: Antibacterial activity against Bacillus subtilis at 30 ug/ml by agar plate diffusion technique; details: read-out: IZ
Staphylococcus aureus [19] = assay: Antibacterial activity against Staphylococcus aureus at 10 ug/ml by agar plate diffusion technique; details: read-out: IZ
Staphylococcus aureus [20] = assay: Antibacterial activity against Staphylococcus aureus at 20 ug/ml by agar plate diffusion technique; details: read-out: IZ
Staphylococcus aureus [21] = assay: Antibacterial activity against Staphylococcus aureus at 30 ug/ml by agar plate diffusion technique; details: read-out: IZ
Rattus norvegicus [22] = assay: Antiinflammatory activity in Wistar Albino rat assessed as inhibition of carrageenan-induced paw oedema at 20 mg/kg after 1 hr relative to control
Method in brief: (§2)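 Wistar albino rats, 150–200 g, six per group, dosed orally with a 20 mg/kg suspension; control gets 0.1 ml 1% gum acacia. After 30 min, 0.1 ml 1% carrageenan in saline is injected subplantar into the right hind paw. Paw volume is read by plethysmograph at 0–4 h. Inhibition = 100(1 − Vtest/Vcontrol) on mean volume increase.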

Rattus norvegicus [23] = assay: Antiinflammatory activity in Wistar Albino rat assessed as inhibition of carrageenan-induced paw oedema at 20 mg/kg after 2 hrs relative to control; method in brief: as §2
Rattus norvegicus [24] = assay: Antiinflammatory activity in Wistar Albino rat assessed as inhibition of carrageenan-induced paw oedema at 20 mg/kg after 3 hrs relative to control; method in brief: as §2
Rattus norvegicus [25] = assay: Antiinflammatory activity in Wistar Albino rat assessed as inhibition of carrageenan-induced paw oedema at 20 mg/kg after 4 hrs relative to control; method in brief: as §2

Row | Structure (SMILES) | Activity (Mus musculus [1]) | Activity (Mus musculus [2]) | Activity (Mus musculus [3]) | zone of inhibition at 10 µg/mL (Candida albicans [4]) | zone of inhibition at 20 µg/mL (Candida albicans [5]) | zone of inhibition at 30 µg/mL (Candida albicans [6]) | zone of inhibition at 10 µg/mL (Aspergillus niger [7]) | zone of inhibition at 20 µg/mL (Aspergillus niger [8]) | zone of inhibition at 30 µg/mL (Aspergillus niger [9]) | zone of inhibition at 10 µg/mL (Escherichia coli [10]) | zone of inhibition at 20 µg/mL (Escherichia coli [11]) | zone of inhibition at 30 µg/mL (Escherichia coli [12]) | zone of inhibition at 10 µg/mL (Pseudomonas aeruginosa [13]) | zone of inhibition at 20 µg/mL (Pseudomonas aeruginosa [14]) | zone of inhibition at 30 µg/mL (Pseudomonas aeruginosa [15]) | zone of inhibition at 10 µg/mL (Bacillus subtilis [16]) | zone of inhibition at 20 µg/mL (Bacillus subtilis [17]) | zone of inhibition at 30 µg/mL (Bacillus subtilis [18]) | zone of inhibition at 10 µg/mL (Staphylococcus aureus [19]) | zone of inhibition at 20 µg/mL (Staphylococcus aureus [20]) | further results
1 | Cc1occc1-c1nnc2sc(-c3ccnc4ccccc34)nn12 | 5.62% | 10.24% | 19.24% | 5.78 mm | 11 mm | 19.2 mm | 6.14 mm | 12 mm | 19.6 mm | 8.74 mm | 15.3 mm | 19.4 mm | 8.17 mm | 14.2 mm | 19.1 mm | 8.14 mm | 14.1 mm | 19.8 mm | 8.16 mm | 14.1 mm | zone of inhibition at 30 µg/mL (Staphylococcus aureus [21]): 19.1 mm; inhibition in vivo at 20 mg/kg (Rattus norvegicus [22]): 12.5%; inhibition in vivo at 20 mg/kg (Rattus norvegicus [23]): 17.1%; inhibition in vivo at 20 mg/kg (Rattus norvegicus [24]): 20.3%; inhibition in vivo at 20 mg/kg (Rattus norvegicus [25]): 23.4%
2 | COc1ccc(Cc2nnc3n2NC(c2ccc([N+](=O)[O-])o2)S3)cc1OC (stereo not given) | 2.83% | 10.3% | 22.66% | 5.43 mm | 10.9 mm | 14.8 mm | 5.21 mm | 9.64 mm | 14.3 mm | 5.16 mm | 10 mm | 15 mm | 4.42 mm | 7.88 mm | 13.1 mm | 4.92 mm | 8.49 mm | 13.5 mm | 5.1 mm | 8.37 mm | zone of inhibition at 30 µg/mL (Staphylococcus aureus [21]): 14 mm; inhibition in vivo at 20 mg/kg (Rattus norvegicus [22]): 14.5%; inhibition in vivo at 20 mg/kg (Rattus norvegicus [23]): 17.6%; inhibition in vivo at 20 mg/kg (Rattus norvegicus [24]): 21.4%; inhibition in vivo at 20 mg/kg (Rattus norvegicus [25]): 23.7%
3 | COc1ccc(Cc2nnc3sc(-c4cc(O)nc(O)c4)nn23)cc1OC | 5.71% | 14.1% | 23.45% | 3.82 mm | 6.82 mm | 13.9 mm | 4.16 mm | 7.84 mm | 11.9 mm | 4.26 mm | 8.1 mm | 13.3 mm | 4.63 mm | 8.9 mm | 13.1 mm | 4.58 mm | 8.12 mm | 13.9 mm | 4.61 mm | 8.93 mm | zone of inhibition at 30 µg/mL (Staphylococcus aureus [21]): 13.9 mm; inhibition in vivo at 20 mg/kg (Rattus norvegicus [22]): 10.5%; inhibition in vivo at 20 mg/kg (Rattus norvegicus [23]): 12.9%; inhibition in vivo at 20 mg/kg (Rattus norvegicus [24]): 17.1%; inhibition in vivo at 20 mg/kg (Rattus norvegicus [25]): 20.8%
4 | COc1ccc2[nH]c(C)c(Cc3nn4c(Cc5ccc(OC)c(OC)c5)nnc4s3)c2c1 | 19.23% | 27.82% | 29.04% | 4.62 mm | 8.02 mm | 12.1 mm | 4.9 mm | 7.58 mm | 10.8 mm | 4.48 mm | 7.42 mm | 12.4 mm | 4.04 mm | 7.42 mm | 12.6 mm | 4.07 mm | 7.21 mm | 12.3 mm | 4.06 mm | 8.08 mm | zone of inhibition at 30 µg/mL (Staphylococcus aureus [21]): 12 mm; inhibition in vivo at 20 mg/kg (Rattus norvegicus [22]): 10.5%; inhibition in vivo at 20 mg/kg (Rattus norvegicus [23]): 16.2%; inhibition in vivo at 20 mg/kg (Rattus norvegicus [24]): 21.4%; inhibition in vivo at 20 mg/kg (Rattus norvegicus [25]): 28.4%
5 | COc1ccc(Cl)c(-c2nnc3sc(-c4ccnc(Cl)c4)nn23)c1 | 7.14% | 17.45% | 23% | 7.14 mm | 13.7 mm | 19.3 mm | 6.64 mm | 11.8 mm | 18.4 mm | 6.39 mm | 12.2 mm | 19.2 mm | 7.02 mm | 12.5 mm | 19.1 mm | 7.12 mm | 13.8 mm | 18.6 mm | 6.98 mm | 13.7 mm | zone of inhibition at 30 µg/mL (Staphylococcus aureus [21]): 18.6 mm; inhibition in vivo at 20 mg/kg (Rattus norvegicus [22]): 14.4%; inhibition in vivo at 20 mg/kg (Rattus norvegicus [23]): 20.1%; inhibition in vivo at 20 mg/kg (Rattus norvegicus [24]): 23.5%; inhibition in vivo at 20 mg/kg (Rattus norvegicus [25]): 27.2%
